Screens as filed in PubChem BioAssay.
This excerpt belongs to a sample that is enriched for hits.
S1P4 antagonist – human S1P4 receptor antagonism. O95977. S1P4-expressing cells, antagonist mode, reporter read-out. inhibition, % at 4.98 µM. actives 0.26% (n = 220,000). AID 1510; in the data active = inhibition above about 29%
L major viab – Leishmania major promastigote growth inhibition | inhibition, % at 10 µM | Leishmania major promastigotes, resazurin fluorescence viability | actives 9% (n = 200,000); in the data active = inhibition above about 50%;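 note: promastigotes grown with compound for 44 hours at 28 °C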
S1P4 ag – agonists of human S1P4 receptor. S1P4-expressing cell line, agonist reporter assay. activation, % at 4.98 µM. actives 0.35% (n = 220,000); in the data active = activation above about 11%
S1P3 antag – S1P3 (human) receptor antagonism; AID 485; inhibition, % at 4.98 µM; CHO S1P3 NFAT-BLA reporter, FRET fluorescence, antagonist mode; actives 0.27% (n = 170,000);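 active = inhibition above the plate cutoff, the mean inhibition of test wells on that plate plus 3 SD, cut at about 28% in these data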;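 note: cells challenged with S1P at its EC80 of 0.8 µM; blue over green emission ratio from cleaved BLA substrate after 4 h stimulation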
Target sequence (Q99500 whole entry, looked up): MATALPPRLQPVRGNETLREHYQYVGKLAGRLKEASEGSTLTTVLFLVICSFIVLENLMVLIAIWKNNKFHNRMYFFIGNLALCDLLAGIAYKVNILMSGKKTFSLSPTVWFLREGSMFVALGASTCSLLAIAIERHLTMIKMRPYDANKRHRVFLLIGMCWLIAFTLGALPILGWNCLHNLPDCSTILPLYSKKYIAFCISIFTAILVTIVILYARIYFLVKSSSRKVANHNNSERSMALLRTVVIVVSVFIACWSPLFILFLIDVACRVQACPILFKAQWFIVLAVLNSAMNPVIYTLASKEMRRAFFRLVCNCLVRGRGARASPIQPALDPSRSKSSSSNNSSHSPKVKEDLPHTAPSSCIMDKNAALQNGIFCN
Mdm2 ligase inh – inhibitors of human Mdm2 E3 ubiquitin ligase; signal enhancement, % at 5 µM; actives 0.11% (n = 210,000); cell-based MDM2 ubiquitination luciferase reporter, 2 h; 0 = plate control, 100 = twice control, blank-subtracted; AID 1230; Q00987;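 active = signal enhancement of 30% or more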;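 note: luminescence tracks abundance of the self-degrading MDM2-luciferase fusion protein; higher signal means inhibition of MDM2 E3 ligase activity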
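Assay system: stable mammalian line carrying autodegrading MDM2–luciferase fusion reporter; amount: 2000 cells seeded into each well; buffer or medium: DMEM; benchmarks: plate control and blank wells; signal: luciferase luminescence; timing: 2 h compound exposure at 37 °C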
Numbers stand for hits; – = inactive; · = no result given.

SMILES	S1P4 antagonist	L major viab	S1P4 ag	S1P3 antag	Mdm2 ligase inh
CCOC(=O)C1(Cc2cccc(Cl)c2)CCCN(C2CCN(C(C)=O)CC2)C1 (stereo unspecified)	–	83	–	–	–
CN(Cc1ccccc1)C(=O)COC(=O)c1cncc(Br)c1	–	–	–	–	–
Cc1cc(C)c2cc(CN(CCO)C(=O)Nc3ccc(F)cc3)c(=O)[nH]c2c1	–	–	–	–	–
CCCOc1ccc(CNCCCOCC)cc1OC	–	69.8	–	–	·
COC(=O)c1cc2c(ccn2-c2ccc(F)cc2)n1Cc1ccc(OC(C)=O)cc1	–	93	–	–	–
Fc1ccc(N2CCN(C3=Nc4cccc5cccc3c45)CC2)cc1	–	98.0	–	–	–
CCCCCC(=O)Nc1nc(C)c(-c2csc(Nc3ccccc3OCC)n2)s1	–	52	–	·	–
O=C(COc1ccc([N+](=O)[O-])cc1)Nc1ccc(CN2CCOCC2)cc1	–	63	–	–	–
COc1ccc(NC(=O)c2ccc(S(=O)(=O)N(C)c3ccccc3)cc2)cn1	–	·	–	–	·
Cc1ccc(S(=O)(=O)Nc2ccccc2C(N)=O)cc1	–	–	–	–	–
COc1ccc(-n2ncc3c(N4CCN(Cc5ccccc5)CC4)ncnc32)cc1	–	67.3	–	–	–
c1ccc2nc(-c3ccc(N4CCOCC4)cc3)ccc2c1	–	–	–	·	–
C=CCSc1nc2ccccc2n1C(=O)/C=C/c1ccc(OC)c(OC)c1	–	71	–	·	–
CCOC(=O)C1(CC2CCCCO2)CCN(Cc2cc3ccccc3[nH]2)CC1 (stereo unspecified)	–	67	–	–	–
O=C(Cn1cnc([N+](=O)[O-])n1)N/N=C/c1ccccc1O	–	100	–	·	–
Nc1ccc(N2CCCCC2)c2nonc12	–	–	–	–	–
Cc1ccccc1NC(=O)c1ccc(N/N=C/c2ccccc2O)c([N+](=O)[O-])c1	–	–	–	·	–
O=C(COc1ccccc1F)Nc1nnc(-c2ccncc2)s1	–	–	–	·	–
O=[N+]([O-])c1ccccc1N/N=C/c1c[nH]c2ccccc12	–	–	–	·	–
COc1ccc(NC(C)c2ccccc2)cc1 (stereo unspecified)	–	–	–	–	–
O=C(Cc1cccs1)Nc1nc(-c2ccc(F)cc2F)cs1	–	98	–	·	–
CCN(CC)CCCNC(=O)C1CCN(C(=O)c2cc3sccc3n2Cc2ccc(F)cc2)CC1	–	99.4	–	–	–
O=C(Nc1cccnc1)c1cccc(NC(=O)c2ccco2)c1	–	79.7	–	–	–
CC(=O)Nc1cc([N+](=O)[O-])ccc1N1CCOCC1	–	–	–	–	–
C=CCNC(=O)c1ccccc1NC(=O)c1ccc(Cl)c(S(=O)(=O)Nc2ccccc2)c1	–	58	–	·	–
SMILES	S1P4 antagonist	L major viab	S1P4 ag	S1P3 antag	Mdm2 ligase inh
CCC(CO)NCc1cc(OC)c(OCC(=O)NCCc2ccccc2)cc1Br (stereo unspecified)	–	97	–	–	–
CC1CCCN(CCCOc2ccc(Cl)cc2Br)C1 (stereo unspecified)	–	98	–	–	–
CCCC(c1nnnn1Cc1ccc(F)cc1)N1CCN(C2CCCCC2)CC1 (stereo unspecified)	–	71.6	–	–	–
Cc1ccc(OCCCC(=O)Nc2ccc(Br)cc2)cc1	–	–	–	·	–
CCC(C)C(NC(C)=O)C(=O)NC(=O)NC(c1ccccc1)c1ccccc1 (stereo unspecified)	–	–	–	·	–
CC(C)N1CCC(N2CCN(C3CCCC3)CC2CCO)CC1 (stereo unspecified)	–	–	–	–	–
Cc1nc(NC(=O)CSc2ccc(-c3nc4ccccc4[nH]3)cn2)sc1C	–	–	–	–	·
COC(=O)C(CC(C)C)Oc1ccc2c(C)cc(=O)oc2c1 (stereo unspecified)	–	85.5	–	·	–
O=C(NN1CCOCC1)c1cc(-c2ccc(Br)cc2)nc2ccccc12	–	58	–	–	–
CCOC(=O)Cn1c(S(=O)(=O)Cc2cccc(F)c2)nc(-c2ccccc2)c1-c1ccccc1	–	90.4	–	·	–
CC(C)SC1=NC(C)(C)C=C(/C=C/c2c(Cl)cccc2Cl)N1	–	100	–	·	–
NS(=O)(=O)c1ccc(NC(=O)Cn2ncc3c2-c2ccccc2OC3)cc1	–	–	–	·	–
Brc1ccc(OCc2ccccc2)c(CNCc2ccncc2)c1	–	94	–	·	–
CSc1n[nH]c(NCc2ccc(C)cc2)n1	–	–	–	·	·
CCN1CCN(C(=O)NCc2ccccc2)CC1	–	·	–	–	–
Cc1nnc(NC(=O)c2ccc(S(=O)(=O)C(F)F)cc2)s1	–	·	–	–	–
CC(C)[C@H](NC(=O)c1ccccc1)C(=O)OCC(=O)N1CCCc2ccccc21	–	–	–	–	–
Cn1cnnc1SCC(=O)c1c(N)n(Cc2ccccc2)c(=O)n(C)c1=O	–	–	–	–	–
C=CCSc1nc2ccccc2n1C(=O)/C=C/c1cc(OC)c(OC)c(OC)c1	–	–	–	·	54
O=C(Cn1cncn1)N/N=C/c1cc([N+](=O)[O-])ccc1O	–	·	–	–	–
Cc1ncccc1C(=O)N1CCCC(C(=O)c2ccc3c4c(cccc24)CC3)C1 (stereo unspecified)	–	–	–	–	–
Cc1ccsc1/C=N/NC(=O)CNC(=O)c1ccc(S(=O)(=O)N(C)C)cc1	–	52	–	–	–
CCCC(C(=O)NCc1ccco1)N(C(=O)CNS(=O)(=O)c1ccccc1)c1ccccc1OC (stereo unspecified)	–	–	–	–	–
OCC1(CCCc2ccccc2)CCN(Cc2cnc(N3CCOCC3)s2)CC1	–	78.8	–	–	–
CCOCCCNC(=S)Nc1cc(C)cc(C)c1	–	–	–	–	·
SMILES	S1P4 antagonist	L major viab	S1P4 ag	S1P3 antag	Mdm2 ligase inh
Cc1cc(Cl)c(S(=O)(=O)N2CCSCC2)cc1OCC(=O)NC1CCCCC1	–	–	–	·	–
CC(C)C(c1nnnn1Cc1ccc(F)cc1)N1CCN(C2CCCC2)CC1 (stereo unspecified)	–	–	–	–	–
Cc1cc(/C=N/O)c(C)n1-c1ccc(Br)cc1	–	–	–	–	–
O=C(COC(=O)Cc1ccsc1)Nc1ccc(Cl)c(S(=O)(=O)N2CCOCC2)c1	–	–	–	–	–
CN1C=C/C(=C\c2cc[n+](C)c3ccccc23)c2ccccc21	–	101	–	–	–
COc1cccc(OCCNC(=O)c2cccc(OC)c2)c1	–	–	–	–	–
COc1ccc(N2CCC(CNC(=S)Nc3cccc(OC)c3)C2)cc1 (stereo unspecified)	–	60	–	–	–
COc1ccccc1NC(=S)N(Cc1ccco1)Cc1cc2cc(C)cc(C)c2[nH]c1=O	–	85	–	–	–
O=C(CCN1CCC(c2ccccc2)C1)c1ccccc1 (stereo unspecified)	–	–	–	·	–
COc1cccc(CN2CCCN(S(=O)(=O)c3ccc(Br)cc3)CC2)c1	–	93	–	–	–
